Tests used:
Canis familiaris [1] = organism: Canis familiaris; experiment: Effective concentration for the agonist in the isolated blood vessel using in vitro femoral artery; format: functional; details: Canis lupus familiaris
Method in brief: (§1)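 Vessel segments from mongrel dogs (15–25 kg) anesthetized with pentobarbital (30 mg/kg iv), mounted for isometric tension in physiological saline. Equilibrated 90 min with bath changes every 30 min, rauwolscine (10^-7 M) present throughout. Primed with KCl (100 mM), then phenylephrine (1 µM). Agonist concentration–response curves run at half-log steps, giving EC50 (µM) and Emax as % of phenylephrine maximum; mean ±SD.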

[2] = molecular target: T1, Alpha-2A adrenergic receptor (Homo sapiens, UniProt P08913); experiment: Binding affinity towards Alpha-2A adrenergic receptor in human platelets using [3H]RX-821002 as radioligand
T1 sequence (P08913 whole entry): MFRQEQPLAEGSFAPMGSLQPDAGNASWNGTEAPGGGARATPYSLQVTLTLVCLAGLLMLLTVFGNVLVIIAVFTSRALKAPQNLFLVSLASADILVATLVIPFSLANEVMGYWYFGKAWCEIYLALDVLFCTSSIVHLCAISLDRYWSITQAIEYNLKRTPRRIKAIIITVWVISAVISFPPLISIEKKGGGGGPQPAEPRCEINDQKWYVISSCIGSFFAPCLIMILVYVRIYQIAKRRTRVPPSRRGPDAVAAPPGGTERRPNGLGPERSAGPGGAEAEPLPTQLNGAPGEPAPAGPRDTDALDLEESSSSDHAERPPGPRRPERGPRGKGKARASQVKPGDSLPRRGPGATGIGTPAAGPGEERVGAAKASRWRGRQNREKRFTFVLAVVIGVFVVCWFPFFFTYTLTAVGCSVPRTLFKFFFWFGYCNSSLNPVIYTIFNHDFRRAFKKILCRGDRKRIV
Method in brief: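 Human platelet membranes with [3H]RX821002 (1.5 nM), nonspecific binding with phentolamine (10 µM). Displacement at nine concentrations spanning 3 orders of magnitude, IC50 by log-probit analysis, converted to Ki using Scatchard Kd. ≥3 independent duplicate experiments.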

[3] = molecular target: T2, Adrenergic receptor alpha (Rattus norvegicus) (UniProt P15823+P23944+P43140+P22086+P19328+P22909); experiment: Alpha adrenergic activity was evaluated as concentration (iv) which increases the arterial pressure by 20 mmHg in the pithed rat; format: functional, organism-based; details: Artery
[4] = molecular target: T3, Alpha-2B adrenergic receptor (Rattus norvegicus, UniProt P19328); experiment: Binding affinity towards Alpha-2B adrenergic receptor in neonatal rat lung using [3H]-RX-821002 as radioligand
T3 sequence (P19328 whole entry): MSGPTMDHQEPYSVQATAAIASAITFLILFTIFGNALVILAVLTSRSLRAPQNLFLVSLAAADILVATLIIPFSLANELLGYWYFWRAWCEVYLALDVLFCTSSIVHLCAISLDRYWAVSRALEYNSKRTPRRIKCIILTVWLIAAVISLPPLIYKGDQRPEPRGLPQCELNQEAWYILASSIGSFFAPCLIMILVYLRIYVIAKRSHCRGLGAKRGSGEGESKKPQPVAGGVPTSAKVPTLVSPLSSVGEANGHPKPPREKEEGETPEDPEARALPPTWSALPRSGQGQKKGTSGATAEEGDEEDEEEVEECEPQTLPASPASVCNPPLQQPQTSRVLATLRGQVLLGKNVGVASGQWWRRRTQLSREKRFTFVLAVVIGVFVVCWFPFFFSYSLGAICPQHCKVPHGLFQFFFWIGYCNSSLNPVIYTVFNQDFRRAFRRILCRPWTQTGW
Method in brief: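 Neonatal rat lung membranes with [3H]RX821002 (0.5 nM), nonspecific binding with phentolamine (10 µM). Nine concentrations over 3 log units, IC50 by log-probit, Ki by Cheng–Prusoff with Scatchard-derived Kd. ≥3 independent experiments in duplicate.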

[5] = molecular target: T4, Adrenergic receptor alpha-1 (Rattus norvegicus, UniProt P15823+P23944+P43140); experiment: Displacement of [3H]prazosin from rat cortex Alpha-1 adrenergic receptor
T4 sequence (P15823 whole entry): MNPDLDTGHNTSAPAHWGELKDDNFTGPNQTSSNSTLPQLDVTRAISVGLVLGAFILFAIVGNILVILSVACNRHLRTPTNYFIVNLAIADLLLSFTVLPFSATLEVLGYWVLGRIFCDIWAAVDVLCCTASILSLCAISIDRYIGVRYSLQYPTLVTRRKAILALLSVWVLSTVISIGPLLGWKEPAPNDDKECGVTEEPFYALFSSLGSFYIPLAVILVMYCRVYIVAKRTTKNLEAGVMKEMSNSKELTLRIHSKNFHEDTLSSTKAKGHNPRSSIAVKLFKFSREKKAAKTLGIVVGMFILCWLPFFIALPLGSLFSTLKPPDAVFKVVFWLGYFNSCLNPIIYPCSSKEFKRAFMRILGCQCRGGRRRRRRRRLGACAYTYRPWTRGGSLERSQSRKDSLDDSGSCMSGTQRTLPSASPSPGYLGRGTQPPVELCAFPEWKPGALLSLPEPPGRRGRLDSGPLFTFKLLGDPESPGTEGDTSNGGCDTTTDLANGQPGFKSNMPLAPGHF
T4 sequence (P23944 whole entry): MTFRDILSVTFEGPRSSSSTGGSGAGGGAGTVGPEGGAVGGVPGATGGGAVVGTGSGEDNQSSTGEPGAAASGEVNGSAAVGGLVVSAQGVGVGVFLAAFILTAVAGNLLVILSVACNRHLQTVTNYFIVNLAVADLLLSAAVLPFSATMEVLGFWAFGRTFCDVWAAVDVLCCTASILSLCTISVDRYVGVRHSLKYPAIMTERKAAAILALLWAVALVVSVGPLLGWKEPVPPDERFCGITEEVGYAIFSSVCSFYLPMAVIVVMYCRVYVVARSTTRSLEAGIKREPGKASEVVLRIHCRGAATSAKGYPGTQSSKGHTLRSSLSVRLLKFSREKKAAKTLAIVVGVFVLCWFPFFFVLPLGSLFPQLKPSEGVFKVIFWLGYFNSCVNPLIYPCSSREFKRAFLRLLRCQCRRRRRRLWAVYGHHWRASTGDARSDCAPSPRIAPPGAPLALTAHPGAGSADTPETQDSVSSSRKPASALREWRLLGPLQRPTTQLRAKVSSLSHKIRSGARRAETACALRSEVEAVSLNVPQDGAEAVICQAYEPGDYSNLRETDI
T4 sequence (P43140 whole entry): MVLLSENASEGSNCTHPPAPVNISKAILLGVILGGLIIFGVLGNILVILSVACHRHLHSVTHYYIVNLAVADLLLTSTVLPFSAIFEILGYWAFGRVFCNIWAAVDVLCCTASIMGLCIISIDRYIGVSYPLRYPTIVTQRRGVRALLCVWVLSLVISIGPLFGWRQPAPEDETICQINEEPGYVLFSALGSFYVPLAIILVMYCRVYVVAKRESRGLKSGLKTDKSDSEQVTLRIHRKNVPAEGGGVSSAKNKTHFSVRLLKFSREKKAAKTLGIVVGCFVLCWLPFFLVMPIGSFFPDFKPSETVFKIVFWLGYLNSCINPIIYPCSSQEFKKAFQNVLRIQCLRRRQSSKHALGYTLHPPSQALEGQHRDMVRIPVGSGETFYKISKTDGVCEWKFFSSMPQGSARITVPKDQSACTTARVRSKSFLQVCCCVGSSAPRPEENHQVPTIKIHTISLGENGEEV
Method in brief: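 Rat cortex membranes labelled with [3H]prazosin (0.3 nM), nonspecific binding with prazosin (10 µM). Nine drug concentrations spanning 3 log units, IC50 by log-probit analysis. Ki by Cheng–Prusoff using Kd from Scatchard saturation. At least three independent experiments in duplicate.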

Canis familiaris [6] = organism: Canis familiaris; experiment: Maximal contractile response obtained with the agonist (expressed as a percentage of the maximal contraction to phenylephrine in the dog saphenous vein); format: functional, Canis lupus familiaris; method in brief: as §1
Canis familiaris [7] = organism: Canis familiaris; experiment: Maximal contractile response obtained with the agonist (expressed as a percentage of the maximal contraction to phenylephrine in the dog femoral artery); format: functional, Canis lupus familiaris; method in brief: as §1
[8] = Ratio of C20 obtained in the absence or presence of [C20 ( 0.1 mg of prazosin ) / C20 (control)]; format: functional
Method in brief: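 Pithed rats pretreated with tertatolol (100 mg/kg), then 10 min later with prazosin (100 µg/kg). Cumulative iv agonist doses given another 10 min later at 20 s intervals. Arterial pressure recorded, C20 (dose giving +20 mmHg) determined. Ratio calculated as C20(prazosin)/C20(control); 3–6 determinations.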

[9] = molecular target: T2, Adrenergic receptor alpha (Rattus norvegicus); experiment: Alpha adrenergic activity was evaluated as maximal pressure response caused by agonist, expressed in mmHg (the maximum obtained with phenylephrine is 150 mmHg).; format: functional
[10] = Ratio of C20 obtained in the absence or presence of [C20 (1 mg of yohimbine.) / C20 (control)]; format: functional
Method in brief: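 Pithed rat arterial pressure assay with tertatolol (100 mg/kg) pretreatment, then yohimbine (1 mg/kg) 10 min later. Cumulative iv agonist doses given at 20 s intervals after a further 10 min, C20 (+20 mmHg dose) obtained. Ratio expressed as C20(yohimbine)/C20(control); 3–6 determinations.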

Canis familiaris [11] = organism: Canis familiaris; experiment: Effective concentration for the agonist in the isolated blood vessel using in vitro saphenous vein; format: functional; details: Canis lupus familiaris; method in brief: as §1
[12] = Ratio of C20 (pithed rat) to that of EC50 (saphenous vein); format: functional

Structure (SMILES) | EC50 (Canis familiaris [1]) [µM] | Ki [2] [nM] | C20 [3] [µg/kg] | Ki [4] [nM] | Ki [5] [µM] | Max [9] [mmHg] | EC50 (Canis familiaris [11]) [µM] | Emax (Canis familiaris [6]) | Emax (Canis familiaris [7]) | Ratio [8] | Ratio [10] | Ratio [12]
FC(F)(F)c1ccc(Cl)c(NC2=NCCN2)c1 | 4.7 | 1560 | 10 | 179 | 65.8 | 73 | 5.1 | 81 | 22 | 33 | 2.2 | 
Cc1cc(C)c2c(c1)CC1(CC2)CN=CN1 (stereo not given) | 0.8 |  | 20 |  |  | 91 | 2.9 | 66 | 5 | 2.9 | 2.8 | 25
COc1cccc2c1CC1(CC2)CNC=N1 (stereo not given) |  | 51 |  | 99 |  |  |  |  |  |  |  | 
COc1ccc2c(c1)CC1(CC2)CNC=N1 (stereo not given) |  | 18 |  | 193 |  |  |  |  |  |  |  | 
COc1ccc2c(c1)CCC1(CNC=N1)C2 (stereo not given) |  | 87 |  | 1200 |  |  |  |  |  |  |  | 
Cc1cc2c(cc1C)CC1(CC2)CN=CN1 (stereo not given) |  |  | 37 |  |  | 72 | 2.7 | 64 | 0 | 0.5 | 2.5 | 14
COc1cccc2c1CC1(CC2)CN=CN1 (stereo not given) | 7.2 |  | 0.64 |  | 16 | 139 | 0.5 | 100 | 97 | 2 | 4.6 | 
Fc1cccc2c1CC1(CC2)CN=CN1 (stereo not given) | 57 | 12 | 4.6 | 152 | 2.5 | 131 | 2.3 | 99 | 75 | 0.6 | 1 | 
NC1=NC2(CCc3cccc(Cl)c3C2)CO1 (stereo not given) | 0.36 | 1.6 | 0.2 | 20 | 0.8 | 140 | 0.014 | 117 | 68 | 2 | 3 | 
COc1cccc2c1CCC1(CNC=N1)C2 (stereo not given) |  | 12 |  | 159 |  |  |  |  |  |  |  | 
COc1cccc2c1CCC1(CN=CN1)C2 (stereo not given) | 2 |  | 0.85 |  | 3.4 | 139 | 0.8 | 101 | 93 | 5.4 | 4.7 | 

Further lines, with some results ahead:

EC50 (Canis familiaris [1]) [µM] | Ki [2] [nM] | C20 [3] [µg/kg] | Ki [4] [nM] | Ki [5] [µM] | Max [9] [mmHg] | EC50 (Canis familiaris [11]) [µM] | Structure (SMILES) | Emax (Canis familiaris [6]) | Emax (Canis familiaris [7]) | Ratio [8] | Ratio [10] | Ratio [12]
 |  | 42 |  | 29.4 | 105 | 8.8 | COc1ccc2c(c1)CCC1(CN=CN1)C2 (stereo not given) | 60 | 3 | 2.6 | 1.5 | 4.77
 |  | 1.5 |  | 16 | 106 | 7.1 | COc1ccc2c(c1)CC1(CC2)CN=CN1 (stereo not given) | 49 | 0 | 3.9 | 6.9 | 0.21
21 | 3 | 19 | 95 | 0.7 | 91 | 2 | Clc1cc(Cl)c2c(c1)CC1(CC2)CN=CN1 (stereo not given) | 45 | 10 | 9.5 | 3.1 | 
 |  | 6.3 |  |  | 116 | 5.5 | Clc1ccc2c(c1)CC1(CC2)CN=CN1 (stereo not given) | 72 | 0 | 2.6 | 5.8 | 1.15
 |  | 245 |  |  | 66 | 4.3 | CC(C)c1ccc2c(c1)CC1(CC2)CN=CN1 (stereo not given) | 53 | 0 | 2.9 | 2.9 | 57
 |  | 7.8 |  |  | 108 | 11 | Fc1ccc2c(c1)CC1(CC2)CN=CN1 (stereo not given) | 67 | 8 | 5 | 7.7 | 0.71
 |  | 6.3 |  |  | 120 | 6 | Clc1ccc2c(c1)CCC1(CN=CN1)C2 (stereo not given) |  | 0 | 2.8 |  | 1.05
